From ChEMBL document CHEMBL1125703, “Synthesis, hydrolysis rates, supercomputer modeling, and antibacterial activity of bicyclic tetrahydropyridazinones” (J Med Chem, 1991) come the findings set out here.

What all share (format): ADME
Common to all, as to settings: buffer

Data set [1] in a line: Compound was evaluated for its hydrolysis at pH 9 half life period (T1/2). The procedure, abridged: (§1)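 Alkaline hydrolysis, i.e. chemical reactivity of the lactam ring with hydroxide ion, followed by pH stat at the pH named in the line. Ionic strength (μ) was 0.5 and the temperature 35 °C. Pseudo-first-order rate constants and half-lives were obtained under these conditions. Some entries are single determinations.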

The nature of data set [2]: Compound was evaluated for its hydrolysis at pH 9 expressed as pseudo first order rate constant (K) (micro = 0.5). The procedure, abridged:
as §1

Data set [3] in a line: Compound was evaluated for its hydrolysis at pH 10 expressed as pseudo first order rate constant (K) (micro = 0.5). The procedure, abridged:
as §1

Data set [4] is described as follows: Compound was evaluated for its hydrolysis at pH 10 half-life period (T1/2). The method, boiled down:
as §1

Data set [5] in a line: Compound was evaluated for its hydrolysis at pH 9 for half life period (T1/2). The procedure, abridged:
as §1

In data set [1], `CO/N=C(/C(=O)NC1CN2CC(C#N)=C(C(=O)O)N2C1=O)c1csc(N)n1` (stereo not given) gave a half-life of 24 min. Further, in data set [2], the k came out at 1.73 h⁻¹.

For `CC1(C)S[C@@H]2[C@H](NC(=O)COc3ccccc3)C(=O)N2[C@H]1C(=O)O` [PENICILLIN V], the k in data set [3] came to 0.248 h⁻¹.

In turn, `CO/N=C(/C(=O)NC1CN2CC(C(=O)O)=C(C(=O)O)N2C1=O)c1csc(N)n1` (stereo not given) displayed a k in data set [3] of 0.324 h⁻¹. In data set [4], this compound showed a half-life of 128 min.

As to `CO/N=C(/C(=O)NC1CCN2CC(C(C)=O)=C(C(=O)O)N2C1=O)c1csc(N)n1` (stereo not given), in data set [2], the k stood at 3.16 h⁻¹. In data set [5], the half-life was 13.2 min.

As to `CO/N=C(/C(=O)NC1CCN2CC(C(=O)[O-])=C(C(=O)[O-])N2C1=O)c1csc(N)n1.[Na+].[Na+]` (stereo not given), the results for the k in data set [3] and in data set [2] were 0.146 h⁻¹ and 0.0144 h⁻¹, respectively. Also, the half-life was 2880 min in data set [1] and 285 min in data set [4].

As for `CO/N=C(/C(=O)NC1CCN2CC(C#N)=C(C(=O)O)N2C1=O)c1csc(N)n1` (stereo not given), in data set [1], the half-life is 24 min. Besides, the k in data set [2] is 1.75 h⁻¹.

`CO/N=C(\C(=O)NC1CN2CC(C(C)=O)=C(C(=O)O)N2C1=O)c1csc(N)n1` (stereo not given) gave a half-life in data set [1] of 57.6 min. Moreover, in data set [2], the k turned out to be 0.724 h⁻¹.

By half-life is commonly meant the time in which the quantity being followed falls by half.
